Compound activity (PubChem BioAssay)
Hits are enriched below; roughly 1.8% of the tested compounds scored in any of these assays.
CHRM4 PAM: potentiates acetylcholine response at human M4 receptor. AID 624126. CHO-K1 hM4/Gqi5, Fluo-8 calcium fluorescence, ACh EC20; 0% = ACh EC20, 100% = maximal ACh. P08173. actives 0.4% (n = 360,000). activation, % at 3 µM;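 active = activation above its plate's cutoff, the mean activation of sample wells plus 3 SD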
M5 PAM: CHRM5 positive allosteric modulation. P08912. CHO-K1 hM5, Fluo-8 calcium, ACh EC20 PAM; 0% = ACh EC20, 100% = ACh EC100. activation, % at 3 µM. actives 0.3% (n = 360,000). AID 624038;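 active = activation above the run cutoff, the mean activation of all test compounds plus 3 SD, cut at about 18% in these data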
Target sequence (P08912 whole entry, looked up): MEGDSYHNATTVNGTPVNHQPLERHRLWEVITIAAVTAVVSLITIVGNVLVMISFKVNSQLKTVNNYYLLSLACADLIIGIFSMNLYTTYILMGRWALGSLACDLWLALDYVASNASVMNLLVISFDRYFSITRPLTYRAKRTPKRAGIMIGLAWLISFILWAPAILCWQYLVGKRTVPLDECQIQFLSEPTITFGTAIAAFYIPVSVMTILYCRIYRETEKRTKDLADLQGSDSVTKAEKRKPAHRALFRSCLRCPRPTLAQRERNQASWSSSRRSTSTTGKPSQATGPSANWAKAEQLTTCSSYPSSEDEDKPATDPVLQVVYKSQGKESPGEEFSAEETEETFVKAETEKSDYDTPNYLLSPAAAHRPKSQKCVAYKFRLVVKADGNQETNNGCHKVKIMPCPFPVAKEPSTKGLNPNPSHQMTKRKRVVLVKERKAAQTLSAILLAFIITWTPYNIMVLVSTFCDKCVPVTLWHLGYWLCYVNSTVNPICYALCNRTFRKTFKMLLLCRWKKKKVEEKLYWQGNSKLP
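System – CHO-K1 hM5 cells · Compound – 3 µM, single dose · Incubation – compound preincubation 140 s before EC20 acetylcholine addition · Technique – Fluo-8 calcium fluorescence · Measure – Max/basal fluorescence ratio as % of EC20–EC100 ACh window · Benchmarks – low control EC20 acetylcholine (0%), high control EC100 acetylcholine (100%) · Replication – singlicate, one well per test compound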
CHRM4 agonist: CHRM4 agonism in calcium assay | CHO-K1 hM4/Gqi5, Fluo-8 calcium fluorescence; vehicle 0%, full acetylcholine response 100% | actives 0.14% (n = 360,000) | activation, % at 3 µM | AID 624127;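 active = activation above the run mean over all test wells plus 3 SD, cut at about 32% in these data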;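 also: peak over basal fluorescence ratio per well then scaled between controls; 0% = DMSO wells and 100% = acetylcholine at EC100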
CHRM4 antagonist: blocks acetylcholine activation of human M4 receptor. CHO-hM4 cells, ACh EC80, Fluo-8 calcium fluorescence. inhibition, % at 3 µM. actives 0.73% (n = 360,000). AID 624125;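 active = inhibition above its plate's cutoff, the mean inhibition of sample wells plus 3 SD, cut at about 27% in these data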;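 also: 0% = acetylcholine EC80 with DMSO and 100% = DMSO without agonist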
M5 antag: antagonists of human muscarinic M5 receptor (CHRM5); inhibition, % at 3 µM; P08912; CHO-hM5 cells, Fluo-8 calcium fluorescence, ACh EC80; actives 0.59% (n = 360,000);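 active = inhibition above a per-plate cutoff, the mean of that plate's test compounds plus 3 SD, cut at about 27% in these data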;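 also: 0% = acetylcholine EC80 with DMSO and 100% = DMSO without agonist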
CHRM5 agonist: agonists of human muscarinic M5 receptor (CHRM5); CHO-K1 hM5 cells, Fluo-8 calcium fluorescence; 0% DMSO wells, 100% maximal acetylcholine response; activation, % at 3 µM; actives 0.19% (n = 360,000); AID 624037;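 active = activation above the run's mean over test compounds plus 3 SD, cut at about 23% in these data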;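 also: signal is peak over basal fluorescence ratio across the kinetic read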
The depositor's hits bear a star.

SMILES | CHRM4 PAM | M5 PAM | CHRM4 agonist | CHRM4 antagonist | M5 antag | CHRM5 agonist
CC(=O)c1ccc(NC(=O)C(C)Nc2ccc(Cl)cc2)cc1 (centres undefined) | -11 | -10 | 14 | -1 | 10 | 4
COc1ccc(OC)c(NC(=O)COC(=O)c2ccc(OC)c(S(=O)(=O)N3CCOCC3)c2)c1 | 4 | -6 | 2 | -5 | 4 | 12
CC1CCCN(C(=S)NCCc2ccccc2)C1 (centres undefined) | 5 | 19* | 0 | -6 | -9 | -7
O=C(CSc1nnc(COc2ccccc2)o1)Nc1ccc(F)cc1 | 4 | -1 | 3 | -5 | 7 | -3
COc1ccccc1CNc1nc(NCc2ccccc2)nc2ccsc12 | -15 | -22 | 75* | 92* | 76* | 36*
C/C(=N/NC(=O)c1ccncc1)c1ccc(NC(=O)c2ccc(Cl)cc2Cl)cc1 | 0 | -3 | 8 | -6 | 3 | -2
CCOc1ccccc1-c1cc(C(=O)Nc2ccc(C(=O)O)cc2)c2ccccc2n1 | 14* | -3 | 1 | -26 | 3 | -4
CN(CC(=O)Nc1ccccc1Br)C(=O)c1ccccc1-c1nc2ccccc2s1 | -5 | -2 | 10 | -4 | 3 | -1
CSc1sc(C(=O)NCC2CC2)c(-c2cccs2)c1C#N | 17* | 5 | 6 | -1 | -5 | 1
CC1CCN(CCCCOc2cccc(Br)c2)CC1 | -16 | -19 | 5 | 68* | 14 | -7
O=C(CCC(=O)N1CCN(c2ccccn2)CC1)c1ccc(Cl)s1 | -3 | 4 | 1 | 3 | 0 | 0
N=C(N)c1ccc(O)cc1 | 28* | 1 | 1 | -9 | -2 | 0
CCCc1cc(=O)oc2cc(OCc3cc(OC)c(OC)c(OC)c3)c(Cl)cc12 | 5 | 8 | 1 | -3 | -6 | 1
c1cc(SC2CCCCC2)cc(-c2nc3cnccn3c2NC2CCCCC2)c1 | 0 | 7 | 2 | 9 | 8 | 6
COC(c1ccccc1)c1nnc(CCC(=O)N2CCCCCCC2)o1 (centres undefined) | 18* | 2 | 3 | -18 | 5 | 0
Cc1ccc2cc(C#N)c(SCC(=O)NCC3CCCO3)nc2c1 (centres undefined) | 26* | 6 | 1 | -3 | -6 | -1
CCOC(=O)C1=C(COC(=O)CNS(=O)(=O)c2ccc(NC(C)=O)cc2)NC(=O)NC1C (centres undefined) | 22* | 0 | 2 | -5 | 7 | 2
CCOC(=O)c1cnc2ccc(Br)cc2c1NCCO | 20* | 0 | 1 | -12 | -2 | 3
O=C(c1cccc(C(F)(F)F)c1)N1CCc2c([nH]c3ccccc23)C1C(F)(F)F (centres undefined) | -12 | -4 | -1 | 12 | -9 | 0
O=C(c1ccccc1)c1ccc2ccccc2c1 | 2 | -8 | -2 | -10 | 14 | 0
Cc1cc([N+](=O)[O-])ccc1-c1ccc(/C=N/NC(=O)c2ccc(Br)o2)o1 | 1 | -3 | 0 | -9 | -4 | 246*
O=C(NNc1c2ccccc2nc2ccccc12)c1ccccc1O | -11 | -16 | 17 | 0 | 34* | -2
CCOc1ccc(NC(=O)Cn2nnc(-c3ccc(C(N)=O)cc3)n2)cc1S(=O)(=O)N1CCCC1 | 1 | -6 | 1 | 6 | 10 | 2
Cc1nc(Sc2ccc(Br)cc2)c(C#N)c(C)c1[N+](=O)[O-] | -4 | -3 | -1 | -13 | 4 | -4
CC1Cc2ccccc2N1S(=O)(=O)c1cnc[nH]1 (centres undefined) | 7 | 43* | 1 | -2 | -4 | 5
SMILES | CHRM4 PAM | M5 PAM | CHRM4 agonist | CHRM4 antagonist | M5 antag | CHRM5 agonist
COc1ccc(OC)c(-c2cc(C(=O)N/N=C/c3ccc(F)cc3)c3ccccc3n2)c1 | -8 | -14 | -1 | 2 | 19 | -3
CC(C)CSC1=NSC2=NC(=O)/C(=C\c3coc4ccccc4c3=O)C(=N)N12 | -21 | -23 | 89* | 52* | 68* | 168*
CC(C)C(NC(=O)C1CCCCC1)C(=O)NCCc1ccccc1 (centres undefined) | -8 | 0 | 1 | -1 | -4 | -1
Cc1cc(C)n(S(=O)(=O)c2ccc(F)cc2)n1 | 1 | 7 | 0 | 6 | 10 | -2
COc1ccc(CNS(=O)(=O)c2c(C(=O)N3CCCCC3)c(C)n(C)c2C)cc1 | 11 | -4 | 2 | -5 | 4 | -6
Cc1ccc(C)c(S(=O)(=O)NCc2ccc(C(=O)N3CCN(C)CC3)cc2)c1 | 20* | 14 | 1 | -12 | -7 | 3
COc1ccc(NC(=O)COC(=O)c2cc(C)oc2C)c([N+](=O)[O-])c1 | 9 | 7 | 0 | -3 | 0 | 1
COc1ccc(-n2nnc3c(=O)n(CC(=O)N4CCCc5ccccc54)cnc32)cc1 | -2 | -3 | 0 | 1 | 2 | 0
CC1(c2nnc(-c3cccc(Cl)c3)o2)CC(c2cccc(Cl)c2)=NO1 (centres undefined) | 1 | 1 | 2 | 3 | 3 | 1
CC(=O)C[C@@H](O)CC(=O)[C@@H]1OC(=O)CC/C=C\Cc2ccccc21 | 26* | 12 | 2 | -3 | -6 | 3
CCOC(=O)C1CCCN(C(=O)CNC(=O)c2ccc(Br)o2)C1 (centres undefined) | 15 | 7 | 1 | -15 | 3 | 6
CCN(CC)c1ccc(NC(=O)c2ccc3c(c2)c(C)c(C)n3C)cc1 | -3 | -4 | -1 | -16 | -13 | -5
CC(=O)c1c(C)[nH]c(C(=O)O)c1C | -6 | -4 | 1 | -1 | 2 | -7
CCn1cc(S(=O)(=O)Nc2ccc(C)c(Cl)c2)cn1 | -1 | 4 | 1 | -4 | -14 | -4
O=C(c1ccc(C#CC2(O)CCCCC2)cc1)N1CCN(C(c2ccccc2)c2ccccc2)CC1 | -25 | -14 | 2 | 35* | 17 | -10
COc1cc(OC)nc(NC(=O)CSc2nnc(-c3ccccc3)n2C2CCCCC2)n1 | 7 | 25* | 2 | -6 | 15 | 0
COc1ccc(-c2[nH]c(-c3ccc(C)cc3)nc2SCC(=O)NCc2ccco2)cc1OC | 21* | 4 | 0 | -24 | -9 | -2
Cc1ccc(NC(=O)c2nc(S(=O)(=O)Cc3ccccc3C)ncc2Cl)cc1C | -8 | 0 | 5 | 36* | 4 | -5
